Data set [1] relates to Candida albicans. Kind of data set: Antifungal activity against Candida albicans ATCC 90028 after 24 to 48 hrs by serial broth microdilution susceptibility test. Format: functional. Put shortly: (§1)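 MIC determined by serial microdilution in microplates. Candida inocula were prepared in L-glutamine-deficient RPMI-1640 medium.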
Data set [2] has as its system Candida albicans. Kind of data set: Inhibition of beta (1,3) glucan synthase in Candida albicans cell membrane using UDP-Glc as substrate assessed as aniline blue-glucan complex formation at 187 uM by microtiter-based fluorescence method. Put shortly:
(§2)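 β(1,3)-glucan synthase in the membrane fraction of C. albicans was assayed by a microtiter-based fluorescence method across a concentration range. Values are means of three independent experiments (SD); IC50 was determined.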

Data set [3] has as its system Candida albicans. Kind of data set: Inhibition of beta (1,3) glucan synthase in Candida albicans cell membrane using UDP-Glc as substrate assessed as aniline blue-glucan complex formation by microtiter-based fluorescence method. In short, it runs like this: as §2
Data set [4] concerns Staphylococcus aureus. Briefly: Antibacterial activity against Staphylococcus aureus ATCC 43300 after 18 to 24 hrs by serial broth microdilution susceptibility test. It counts as functional. Put shortly: as §1
(Broth dilution looks for growth in wells or tubes with falling amounts of substance.)

The subject of data set [5] is Candida albicans. Kind of data set: Antifungal activity against Candida albicans ATCC 10231 assessed as increase in intracellular potassium release after 30 mins. It counts as functional, organism-based. Put shortly: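 Efflux of K+ from C. albicans cells was monitored continuously with a potassium-selective electrode. Release was expressed relative to a positive control, and EK50 was taken as the concentration releasing 50% of intracellular potassium.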

A further data set has as its system Pseudomonas aeruginosa. Briefly: Antibacterial activity against Pseudomonas aeruginosa ATCC 27853 after 18 to 24 hrs by serial broth microdilution susceptibility test. It counts as functional. In short, it runs like this:
as §1

For data set [6], the system named is Bordetella bronchiseptica. Kind of data set: Antibacterial activity against Bordetella bronchiseptica ATCC 4617 after 18 to 24 hrs by serial broth microdilution susceptibility test. Format: functional. In short, it runs like this:
as §1

The subject of data set [7] is Staphylococcus aureus. Briefly: Antibacterial activity against Staphylococcus aureus ATCC 25923 after 18 to 24 hrs by serial broth microdilution susceptibility test. It counts as functional. In short, it runs like this: as §1
Data set [8] in a line: Toxicity in human erythrocytes assessed as hemolysis at 300 uM after 30 mins by spectrophotometry. It counts as cell-based, Erythrocyte. Conditions: read-out: Activity. In short, it runs like this:
(§3)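 Human erythrocytes suspended in PBS were exposed to lipopeptides at 0.001–0.4 mmol/l and hemolysis was measured.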

The test system of data set [9] is Candida albicans. Kind of data set: Antifungal activity against Candida albicans ATCC 10231 assessed as morphological changes at < 60 uM after 6 hrs by calcofluor white and aniline blue staining-based fluorescence microscopy. Format: functional, organism-based. In short, it runs like this:
(§4)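 C. albicans ATCC 10231 yeast cells were incubated with compound for 6 h, at up to 2×MIC. Chitin was stained with Calcofluor White and glucan with Aniline Blue, then cells were examined by fluorescence microscopy against untreated controls.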

For a further data set, the system named is Pichia kudriavzevii. Kind of data set: Antifungal activity against Candida krusei ATCC 6258 after 24 to 48 hrs by serial broth microdilution susceptibility test. Format: functional. In short, it runs like this:
as §1

For another data set, the system named is Candida parapsilosis. Briefly: Antifungal activity against Candida parapsilosis ATCC 22019 after 24 to 48 hrs by serial broth microdilution susceptibility test. It counts as functional. As to conditions: Lodderomyces parapsilosis. Put shortly:
as §1

Data set [10] in a line: Toxicity in human erythrocytes assessed as hemolysis at 100 uM after 30 mins by spectrophotometry. Format: cell-based, Erythrocyte. As to conditions: read-out: Activity. Put shortly:
as §3

Another data set concerns Acinetobacter baumannii. Briefly: Antibacterial activity against Acinetobacter baumannii ATCC 19606 after 18 to 24 hrs by serial broth microdilution susceptibility test. Format: functional. Conditions: ATCC 19606 = CIP 70.34 = JCM 6841. In short, it runs like this:
as §1

In data set [11] the test system is Escherichia coli. Briefly: Antibacterial activity against Escherichia coli ATCC 25922 after 18 to 24 hrs by serial broth microdilution susceptibility test. It counts as functional. Put shortly: as §1
Data set [12] has as its system Escherichia coli. Briefly: Antibacterial activity against Escherichia coli ATCC BAA-198 after 18 to 24 hrs by serial broth microdilution susceptibility test. Format: functional. In short, it runs like this:
as §1

For data set [13], the system named is Candida albicans. Kind of data set: Antifungal activity against Candida albicans ATCC 10231 assessed as pseudohyphae formation at 120 uM after 6 hrs by calcofluor white and aniline blue staining-based fluorescence microscopy. Format: functional, organism-based. In short, it runs like this: as §4
Data set [14] relates to Klebsiella pneumoniae subsp. pneumoniae. Kind of data set: Antibacterial activity against Klebsiella pneumoniae subsp. pneumoniae ATCC 13882 after 18 to 24 hrs by serial broth microdilution susceptibility test. Format: functional. Put shortly:
as §1

As a reminder, the MIC is the lowest concentration that inhibits growth of the organism. A higher MIC goes with weaker potency. What is called inhibition is the drop in the measured response relative to a control, in per cent. What is called EC50 is the concentration at which the effect is half-maximal.

Molecules are shown by their SMILES. Values after ≈ are worked out from the molar mass of the structure shown. Active and inactive are the calls of the source. The rule behind the calls is not given here.

As for `CCCCCCCCNC(=O)[C@H](Cc1ccccc1)NC(=O)[C@H](CCCCNC(=O)[C@@H](N)CCCCNC(=O)OCc1ccccc1Cl)NC(=O)[C@@H](N)CCCCNC(=O)OCc1ccccc1Cl`, the MIC against Candida albicans [1] stood at 60 µM (≈ 59.9 µg/mL); against Staphylococcus aureus [4] it was 8 µM (≈ 7.98 µg/mL); with Pseudomonas aeruginosa it was 120 µM (≈ 120 µg/mL); in [6], 7 µM (≈ 6.99 µg/mL); against Staphylococcus aureus [7] it was 30 µM (≈ 29.9 µg/mL); against Pichia kudriavzevii, 15 µM (≈ 15 µg/mL). Further, the MIC in the data set on Candida parapsilosis amounted to 15 µM (≈ 15 µg/mL); against Acinetobacter baumannii, 60 µM (≈ 59.9 µg/mL); in the data set on Escherichia coli [11], 8 µM (≈ 7.98 µg/mL); in the data set with Escherichia coli [12], 8 µM (≈ 7.98 µg/mL); in data set [14], 119 µM (≈ 119 µg/mL). Also, the values for the inhibition in the data set with Candida albicans [2] and in the data set on Candida albicans [3] were 43% and “Dose-dependent effect”, respectively. Also, the Activity result in the data set with Candida albicans [5] is “Dose-dependent effect”. Besides, the concentration giving a half-maximal response (EC50) with Candida albicans [5] (Candida albicans, ATCC 10231, 0.5 h) stood at 17 µM. Also, in data set [8], the hemolysis at 0.5 h, 300 µM turned out to be 10%. Also, the result in the data set with Candida albicans [9] was inactive. For the same molecule, in data set [10], the hemolysis at 0.5 h, 100 µM is 1%. Also, the outcome in the data set on Candida albicans [13] was Active.

These data come from ChEMBL document CHEMBL1949532, “Novel dendrimeric lipopeptides with antifungal activity” (Bioorg Med Chem Lett, 2012).
